Laboratory results from ChEMBL document CHEMBL2146424, “Synthesis and structure-activity relationship of a novel class of 15-membered macrolide antibiotics known as '11a-azalides'” (2012).
≈ marks a conversion by molar mass, not a printed value.

Assays:
Streptococcus pneumoniae [1] = assay: Antibacterial activity against erythromycin-susceptible Streptococcus pneumoniae ATCC 49619 by broth microdilution method; format: functional
Summary of the method: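 MIC read by broth microdilution following CLSI guidelines for S. pneumoniae; clarithromycin run alongside as comparator in all assays.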

Streptococcus pneumoniae [2] = assay: Antibacterial activity against MLSB-resistant Streptococcus pneumoniae 205 by broth microdilution method; format: functional
Summary of the method: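 MIC measured by broth microdilution following CLSI guidelines for S. pneumoniae; erythromycin-susceptible and erythromycin-resistant pneumococcal strains tested, with clarithromycin as comparator in every run.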

| SMILES | MIC (Streptococcus pneumoniae [1]) | MIC (Streptococcus pneumoniae [2]) |
| --- | --- | --- |
| CC[C@H]1OC(=O)[C@H](C)C(=O)[C@H](C)[C@@H](O[C@@H]2O[C@H](C)C[C@H](N(C)C)[C@H]2O)[C@](C)(OC)C[C@@H](C)C(=O)[C@H](C)[C@H]2N(CCCCn3cnc(-c4cccnc4)c3)C(=O)O[C@]12C [TELITHROMYCIN] | 4 µg/mL (≈ 4.93 µM) | > 128 µg/mL |
| CO[C@]1(C)C[C@@H](C)[C@H](O)[C@H](C)CN(C)C[C@H](c2ccccc2)OC(=O)[C@H](C)[C@@H](O[C@H]2C[C@@](C)(OC)[C@@H](O)[C@H](C)O2)[C@H](C)[C@H]1O[C@@H]1O[C@H](C)C[C@H](N(C)C)[C@H]1O | 0.5 µg/mL (≈ 0.64 µM) | > 128 µg/mL |
| CO[C@]1(C)C[C@@H](C)[C@H](O)[C@H](C)CN(C)[C@@H](CN)COC(=O)[C@H](C)[C@@H](O[C@H]2C[C@@](C)(OC)[C@@H](O)[C@H](C)O2)[C@H](C)[C@H]1O[C@@H]1O[C@H](C)C[C@H](N(C)C)[C@H]1O | 64 µg/mL (≈ 87.2 µM) | > 128 µg/mL |
| CO[C@]1(C)C[C@@H](C)[C@H](O)[C@H](C)CN(C)C[C@H](COc2ccccc2-c2ccccc2)OC(=O)[C@H](C)[C@@H](O[C@H]2C[C@@](C)(OC)[C@@H](O)[C@H](C)O2)[C@H](C)[C@H]1O[C@@H]1O[C@H](C)C[C@H](N(C)C)[C@H]1O | 0.5 µg/mL (≈ 0.564 µM) | 16 µg/mL (≈ 18 µM) |
| CO[C@]1(C)C[C@@H](C)[C@H](O)[C@H](C)CN(C)[C@@H](CCOCc2ccccc2)COC(=O)[C@H](C)[C@@H](O[C@H]2C[C@@](C)(OC)[C@@H](O)[C@H](C)O2)[C@H](C)[C@H]1O[C@@H]1O[C@H](C)C[C@H](N(C)C)[C@H]1O | 1 µg/mL (≈ 1.19 µM) | 64 µg/mL (≈ 76.3 µM) |
| CO[C@]1(C)C[C@@H](C)[C@H](O)[C@H](C)CN(C)C[C@H](COc2ccc(-c3cccnc3)cc2)OC(=O)[C@H](C)[C@@H](O[C@H]2C[C@@](C)(OC)[C@@H](O)[C@H](C)O2)[C@H](C)[C@H]1O[C@@H]1O[C@H](C)C[C@H](N(C)C)[C@H]1O | 0.5 µg/mL (≈ 0.563 µM) | 64 µg/mL (≈ 72.1 µM) |
| CO[C@]1(C)C[C@@H](C)[C@H](O)[C@H](C)CN(C)C[C@@H](COCc2ccccc2)OC(=O)[C@H](C)[C@@H](O[C@H]2C[C@@](C)(OC)[C@@H](O)[C@H](C)O2)[C@H](C)[C@H]1O[C@@H]1O[C@H](C)C[C@H](N(C)C)[C@H]1O | 1 µg/mL (≈ 1.21 µM) | 64 µg/mL (≈ 77.6 µM) |
| CO[C@]1(C)C[C@@H](C)[C@H](O)[C@H](C)CN(C)[C@@H](COCc2ccccc2)COC(=O)[C@H](C)[C@@H](O[C@H]2C[C@@](C)(OC)[C@@H](O)[C@H](C)O2)[C@H](C)[C@H]1O[C@@H]1O[C@H](C)C[C@H](N(C)C)[C@H]1O | 1 µg/mL (≈ 1.21 µM) | 64 µg/mL (≈ 77.6 µM) |
| CO[C@]1(C)C[C@@H](C)[C@H](O)[C@H](C)CN(C)C[C@H](COc2ccccc2)OC(=O)[C@H](C)[C@@H](O[C@H]2C[C@@](C)(OC)[C@@H](O)[C@H](C)O2)[C@H](C)[C@H]1O[C@@H]1O[C@H](C)C[C@H](N(C)C)[C@H]1O | 0.25 µg/mL (≈ 0.308 µM) | 32 µg/mL (≈ 39.5 µM) |
| CO[C@]1(C)C[C@@H](C)[C@H](O)[C@H](C)CN(C)C[C@H](COCc2ccccc2)OC(=O)[C@H](C)[C@@H](O[C@H]2C[C@@](C)(OC)[C@@H](O)[C@H](C)O2)[C@H](C)[C@H]1O[C@@H]1O[C@H](C)C[C@H](N(C)C)[C@H]1O | 0.06 µg/mL (≈ 0.0727 µM) | 128 µg/mL (≈ 155 µM) |
| CO[C@]1(C)C[C@@H](C)[C@H](O)[C@H](C)CN(C)C[C@H](COc2ccc(-c3ccccn3)cc2)OC(=O)[C@H](C)[C@@H](O[C@H]2C[C@@](C)(OC)[C@@H](O)[C@H](C)O2)[C@H](C)[C@H]1O[C@@H]1O[C@H](C)C[C@H](N(C)C)[C@H]1O | 0.25 µg/mL (≈ 0.281 µM) | 16 µg/mL (≈ 18 µM) |
| CO[C@]1(C)C[C@@H](C)[C@H](O)[C@H](C)CN(C)C[C@H](COc2cccc(-c3ccccc3)c2)OC(=O)[C@H](C)[C@@H](O[C@H]2C[C@@](C)(OC)[C@@H](O)[C@H](C)O2)[C@H](C)[C@H]1O[C@@H]1O[C@H](C)C[C@H](N(C)C)[C@H]1O | 1 µg/mL (≈ 1.13 µM) | 16 µg/mL (≈ 18 µM) |
| CO[C@]1(C)C[C@@H](C)[C@H](O)[C@H](C)CN(C)C[C@H](COc2ccc(-c3ccccc3)cc2)OC(=O)[C@H](C)[C@@H](O[C@H]2C[C@@](C)(OC)[C@@H](O)[C@H](C)O2)[C@H](C)[C@H]1O[C@@H]1O[C@H](C)C[C@H](N(C)C)[C@H]1O | 1 µg/mL (≈ 1.13 µM) | 8 µg/mL (≈ 9.02 µM) |
| CO[C@]1(C)C[C@H](O[C@H]2[C@H](C)[C@@H](O[C@@H]3O[C@H](C)C[C@H](N(C)C)[C@H]3O)[C@](C)(O)C[C@@H](C)[C@H](N)[C@H](C)CN(C)C[C@H](COCc3ccccc3)OC(=O)[C@@H]2C)O[C@@H](C)[C@@H]1O | 0.12 µg/mL (≈ 0.148 µM) | > 128 µg/mL |
| CO[C@]1(C)C[C@@H](C)[C@H](O)[C@H](C)CN(C)CCOC(=O)[C@H](C)[C@@H](O[C@H]2C[C@@](C)(OC)[C@@H](O)[C@H](C)O2)[C@H](C)[C@H]1O[C@@H]1O[C@H](C)C[C@H](N(C)C)[C@H]1O | 2 µg/mL (≈ 2.84 µM) | > 128 µg/mL |
| CCN(CCNC(=O)O[C@H]1[C@H](C)O[C@@H](O[C@H]2[C@H](C)[C@@H](O[C@@H]3O[C@H](C)C[C@H](N(C)C)[C@H]3O)[C@](C)(O)C[C@@H](C)[C@H](N)[C@H](C)CN(C)CCOC(=O)[C@@H]2C)C[C@@]1(C)OC)[C@@H](C)c1ccccc1OC | 0.12 µg/mL (≈ 0.128 µM) | 0.5 µg/mL (≈ 0.533 µM) |
| CO[C@]1(C)C[C@H](O[C@H]2[C@H](C)[C@@H](O[C@@H]3O[C@H](C)C[C@H](N(C)C)[C@H]3O)[C@](C)(O)C[C@@H](C)[C@H](N)[C@H](C)CN(C)CCOC(=O)[C@@H]2C)O[C@@H](C)[C@@H]1O | 2 µg/mL (≈ 2.9 µM) | > 128 µg/mL |
| CO[C@]1(C)C[C@@H](C)[C@H](O)[C@H](C)CN(C)CCOC(=O)C(C)C(=O)[C@H](C)[C@H]1O[C@@H]1O[C@H](C)C[C@H](N(C)C)[C@H]1O (mixture of isomers) | > 128 µg/mL | > 128 µg/mL |
| CC[C@H]1OC(=O)[C@H](C)[C@@H](O[C@H]2C[C@@](C)(OC)[C@@H](O)[C@H](C)O2)[C@H](C)[C@@H](O[C@@H]2O[C@H](C)C[C@H](N(C)C)[C@H]2O)[C@](C)(OC)C[C@@H](C)C(=O)[C@H](C)[C@@H](O)[C@]1(C)O [CLARITHROMYCIN] | 0.03 µg/mL (≈ 0.0401 µM) | > 128 µg/mL |
| CCN(CCNC(=O)O[C@H]1[C@H](C)O[C@@H](O[C@H]2[C@H](C)[C@@H](O[C@@H]3O[C@H](C)C[C@H](N(C)C)[C@H]3O)[C@](C)(O)C[C@@H](C)[C@H](N)[C@H](C)CN(C)C[C@H](COCc3ccccc3)OC(=O)[C@@H]2C)C[C@@]1(C)OC)[C@@H](C)c1ccccc1OC | 0.12 µg/mL (≈ 0.113 µM) | 0.25 µg/mL (≈ 0.236 µM) |
| CO[C@]1(C)C[C@@H](C)[C@H](O)[C@H](C)CN(C)C[C@H](CCOCc2ccccc2)OC(=O)[C@H](C)[C@@H](O[C@H]2C[C@@](C)(OC)[C@@H](O)[C@H](C)O2)[C@H](C)[C@H]1O[C@@H]1O[C@H](C)C[C@H](N(C)C)[C@H]1O | 0.12 µg/mL (≈ 0.143 µM) | 128 µg/mL (≈ 153 µM) |
| CO[C@]1(C)C[C@@H](C)C(=O)[C@H](C)CN(C)CCOC(=O)[C@H](C)[C@@H](O[C@H]2C[C@@](C)(OC)[C@@H](O)[C@H](C)O2)[C@H](C)[C@H]1O[C@@H]1O[C@H](C)C[C@H](N(C)C)[C@H]1O | 32 µg/mL (≈ 45.5 µM) | > 128 µg/mL |
| CCN(CC)C[C@H]1COC(=O)[C@H](C)[C@@H](O[C@H]2C[C@@](C)(OC)[C@@H](O)[C@H](C)O2)[C@H](C)[C@@H](O[C@@H]2O[C@H](C)C[C@H](N(C)C)[C@H]2O)[C@](C)(OC)C[C@@H](C)[C@H](O)[C@H](C)CN1C | 128 µg/mL (≈ 162 µM) | > 128 µg/mL |
| CO[C@]1(C)C[C@@H](C)[C@H](O)[C@H](C)CN(C)[C@H](COCc2ccccc2)COC(=O)[C@H](C)[C@@H](O[C@H]2C[C@@](C)(OC)[C@@H](O)[C@H](C)O2)[C@H](C)[C@H]1O[C@@H]1O[C@H](C)C[C@H](N(C)C)[C@H]1O | 4 µg/mL (≈ 4.85 µM) | 64 µg/mL (≈ 77.6 µM) |
